The values that follow come from ChEMBL document CHEMBL1649111, “Restoration of susceptibility of intracellular methicillin-resistant Staphylococcus aureus to beta-lactams: comparison of strains, cells, and antibiotics” (Antimicrob Agents Chemother, 2008).

Series [1] in a line: Chemical stability of the compound assessed as compound remaining after 24 hrs in PBS buffer by HPLC analysis at pH 7.4. To be noted: read-out: Activity. The format is physicochemical. In short, it runs like this: (§1)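 Drug at 50 mg/liter initial concentration incubated 24 h at 37°C in buffered medium at pH 7.4 or 5.5. Remaining drug measured by HPLC signal disappearance; mobile phase 25 mM phosphate buffer pH 6.7 with acetonitrile (75:25).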

A short description of series [2]: Chemical stability of the compound assessed as compound remaining after 24 hrs PBS buffer by HPLC analysis at pH 5.5. The settings on record: read-out: Activity. Format: physicochemical. In short, it runs like this: as §1
The test system of the next series is THP-1. The series can be described thus: Ratio of intracellular to extracellular drug level in human THP1 cells at 250 mg/L after 24 hrs. Format: ADME, cell-based. To be noted: thp-1, 24 h. The procedure, abridged:
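THP-1 cells incubated 24 h at 250 mg/liter extracellular drug. Cell lysates assayed microbiologically with MSSA ATCC 25923; content expressed per mg total protein. Cellular/extracellular ratio calculated assuming cell volume of 5 μl per mg protein.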

The structures appear in SMILES notation.

Regarding `C[C@@H](O)[C@H]1C(=O)N2C(C(=O)O)=C(SCCN=CN)C[C@H]12` [IMIPENEM ANHYDROUS], the remaining at 24 h in series [1] is 39.3%; in series [2] it was 30.5%. Besides, in the series on THP-1, the Ratio was determined as 0.05.
With `C[C@@H](O)[C@H]1C(=O)N2C(C(=O)O)=C(S[C@@H]3CN[C@H](C(=O)N(C)C)C3)[C@H](C)[C@H]12` [MEROPENEM], the remaining at 24 h in series [1] came out at 49.3%; in series [2] it was 40.3%. Moreover, in the series on THP-1, the Ratio was 0.2.
Consider `Cc1onc(-c2ccccc2)c1C(=O)N[C@@H]1C(=O)N2[C@@H]1SC(C)(C)[C@@H]2C(=O)O` [OXACILLIN], for which the remaining at 24 h in series [1] was found to be 94.2%; in series [2], 91.8%. For the same compound, the Ratio in the series with THP-1 came to 0.2.
